Values after ≈ are worked out from the molar mass of the structure shown.
What was measured:
Staphylococcus aureus [1] = test: Antimicrobial activity against Staphylococcus aureus after 24 hrs by broth microdilution method; assay type: functional
Outline: (§1)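 Broth microdilution following NCCLS M7-A4; ATCC strains and clinical isolates from a provincial hospital.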

Staphylococcus aureus [2] = test: Antimicrobial activity against methicillin-susceptible Staphylococcus aureus after 24 hrs by broth microdilution method; assay type: functional; outline: as §1
Staphylococcus aureus [3] = test: Antimicrobial activity against methicillin-resistant Staphylococcus aureus after 24 hrs by broth microdilution method; assay type: functional
Outline: (§2)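 Broth microdilution following NCCLS M7-A4, using ATCC strains and clinical isolates from a provincial hospital.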

[4] = system: Staphylococcus epidermidis; test: Antimicrobial activity against methicillin-resistant Staphylococcus epidermidis after 24 hrs by broth microdilution method; assay type: functional; outline: as §2
[5] = system: Staphylococcus epidermidis; test: Antimicrobial activity against methicillin-susceptible Staphylococcus epidermidis after 24 hrs by broth microdilution method; assay type: functional; outline: as §1
Enterococcus faecalis [6] = test: Antimicrobial activity against Enterococcus faecalis after 24 hrs by broth microdilution method; assay type: functional; outline: as §1
Moraxella catarrhalis [7] = test: Antimicrobial activity against Moraxella catarrhalis after 24 hrs by broth microdilution method; assay type: functional; outline: as §1
Streptococcus pneumoniae [8] = test: Antimicrobial activity against penicillin-resistant Streptococcus pneumoniae after 24 hrs by broth microdilution method; assay type: functional; outline: as §2
hERG (KCNH2) [9] = molecular target: T1, hERG (KCNH2) (Homo sapiens, UniProt Q12809); test: Inhibition of human ERG at 1 uM
[10] = system: Staphylococcus epidermidis; test: Antimicrobial activity against Staphylococcus epidermidis after 24 hrs by broth microdilution method; assay type: functional; outline: as §1
Escherichia coli [11] = test: Antimicrobial activity against Escherichia coli isolate 1 after 24 hrs by broth microdilution method; assay type: functional; settings: isolate 1, 24 h; outline: as §1
Escherichia coli [12] = test: Antimicrobial activity against Escherichia coli isolate 2 after 24 hrs by broth microdilution method; assay type: functional; settings: isolate 2, 24 h; outline: as §1
Staphylococcus aureus [13] = test: Antimicrobial activity against Staphylococcus aureus OXFORD after 24 hrs by broth microdilution method; assay type: functional; outline: as §2
Staphylococcus aureus [14] = test: Antimicrobial activity against Staphylococcus aureus WCUH29 after 24 hrs by broth microdilution method; assay type: functional; settings: WCUH29, 24 h; outline: as §1
Enterococcus faecalis [15] = test: Antimicrobial activity against Enterococcus faecalis Isolate 1 after 24 hrs by broth microdilution method; assay type: functional; settings: Isolate 1, 24 h; outline: as §1
Enterococcus faecium = test: Antimicrobial activity against Enterococcus faecium X7501 after 24 hrs by broth microdilution method; assay type: functional; settings: X7501, 24 h; outline: as §1
Haemophilus influenzae [16] = test: Antimicrobial activity against Haemophilus influenzae Q1 after 24 hrs by broth microdilution method; assay type: functional; settings: Q1, 24 h; outline: as §1
Haemophilus influenzae [17] = test: Antimicrobial activity against Haemophilus influenzae H128 after 24 hrs by broth microdilution method; assay type: functional; settings: H128, 24 h; outline: as §1
Haemophilus influenzae [18] = test: Antimicrobial activity against AcrA-deficient Haemophilus influenzae H128 after 24 hrs by broth microdilution method; assay type: functional; settings: H128, 24 h; outline: as §1
Moraxella catarrhalis [19] = test: Antimicrobial activity against Moraxella catarrhalis 1502 after 24 hrs by broth microdilution method; assay type: functional; settings: Moraxella catarrhalis, 1502, 24 h; outline: as §1
Streptococcus pneumoniae [20] = test: Antimicrobial activity against Streptococcus pneumoniae 1629 after 24 hrs by broth microdilution method; assay type: functional; settings: Streptococcus pneumoniae, 1629, 24 h; outline: as §1
Streptococcus pneumoniae [21] = test: Antimicrobial activity against Streptococcus pneumoniae N1387 after 24 hrs by broth microdilution method; assay type: functional; settings: N1387, 24 h; outline: as §1
Streptococcus pneumoniae [22] = test: Antimicrobial activity against Streptococcus pneumoniae ERY2 after 24 hrs by broth microdilution method; assay type: functional; settings: ERY2, 24 h; outline: as §1
Escherichia coli [23] = test: Antimicrobial activity against Escherichia coli isolate 3 after 24 hrs by broth microdilution method; assay type: functional; settings: isolate 3, 24 h; outline: as §1
Streptococcus pyogenes [24] = test: Antimicrobial activity against Streptococcus pyogenes 1307006P after 24 hrs by broth microdilution method; assay type: functional; outline: as §1
Streptococcus pyogenes [25] = test: Antimicrobial activity against Streptococcus pyogenes 1308007P after 24 hrs by broth microdilution method; assay type: functional; outline: as §1
[26] = Half life in Sprague-Dawley rat at 5 mg/kg, iv; assay type: ADME, organism-based; design: dose 5 mg/kg, route intravenous; settings: in vivo
[27] = Mean residence time (0 to t) in Sprague-Dawley rat at 5 mg/kg, iv; assay type: ADME, organism-based; design: dose 5 mg/kg, route intravenous; settings: in vivo
[28] = AUC (0 to t) in Sprague-Dawley rat at 5 mg/kg, iv; assay type: ADME, organism-based; design: dose 5 mg/kg, route intravenous; settings: plasma
[29] = AUC (0 to infinity) in Sprague-Dawley rat at 5 mg/kg, iv; assay type: ADME, organism-based; design: time infinity, dose 5 mg/kg, route intravenous; settings: plasma
[30] = Clearance in Sprague-Dawley rat at 5 mg/kg, iv; assay type: ADME, organism-based; design: dose 5 mg/kg, route intravenous; settings: in vivo
[31] = Volume of distribution at steady state in Sprague-Dawley rat at 5 mg/kg, iv; assay type: ADME, organism-based; design: dose 5 mg/kg, route intravenous; settings: in vivo, read-out: Vdss
[32] = Cmax in Sprague-Dawley rat at 25 mg/kg, po; assay type: ADME, organism-based; design: dose 25 mg/kg, route oral; settings: in vivo
[33] = Tmax in Sprague-Dawley rat at 25 mg/kg, po; assay type: ADME, organism-based; design: dose 25 mg/kg, route oral; settings: in vivo
[34] = Half life in Sprague-Dawley rat at 25 mg/kg, po; assay type: ADME, organism-based; design: dose 25 mg/kg, route oral; settings: in vivo
[35] = AUC (0 to t) in Sprague-Dawley rat at 25 mg/kg, po; assay type: ADME, organism-based; design: dose 25 mg/kg, route oral; settings: plasma
[36] = AUC (0 to infinity) in Sprague-Dawley rat at 25 mg/kg, po; assay type: ADME, organism-based; design: dose 25 mg/kg, route oral, time infinity; settings: plasma
[37] = Mean residence time (0 to t) in Sprague-Dawley rat at 25 mg/kg, po; assay type: ADME, organism-based; design: dose 25 mg/kg, route oral; settings: in vivo
[38] = Oral bioavailability in Sprague-Dawley rat at 25 mg/kg; assay type: ADME, organism-based; settings: in vivo
hERG (KCNH2) [39] = molecular target: T1, hERG (KCNH2); test: Inhibition of human ERG at 10 uM

T1 sequence (Q12809 whole entry): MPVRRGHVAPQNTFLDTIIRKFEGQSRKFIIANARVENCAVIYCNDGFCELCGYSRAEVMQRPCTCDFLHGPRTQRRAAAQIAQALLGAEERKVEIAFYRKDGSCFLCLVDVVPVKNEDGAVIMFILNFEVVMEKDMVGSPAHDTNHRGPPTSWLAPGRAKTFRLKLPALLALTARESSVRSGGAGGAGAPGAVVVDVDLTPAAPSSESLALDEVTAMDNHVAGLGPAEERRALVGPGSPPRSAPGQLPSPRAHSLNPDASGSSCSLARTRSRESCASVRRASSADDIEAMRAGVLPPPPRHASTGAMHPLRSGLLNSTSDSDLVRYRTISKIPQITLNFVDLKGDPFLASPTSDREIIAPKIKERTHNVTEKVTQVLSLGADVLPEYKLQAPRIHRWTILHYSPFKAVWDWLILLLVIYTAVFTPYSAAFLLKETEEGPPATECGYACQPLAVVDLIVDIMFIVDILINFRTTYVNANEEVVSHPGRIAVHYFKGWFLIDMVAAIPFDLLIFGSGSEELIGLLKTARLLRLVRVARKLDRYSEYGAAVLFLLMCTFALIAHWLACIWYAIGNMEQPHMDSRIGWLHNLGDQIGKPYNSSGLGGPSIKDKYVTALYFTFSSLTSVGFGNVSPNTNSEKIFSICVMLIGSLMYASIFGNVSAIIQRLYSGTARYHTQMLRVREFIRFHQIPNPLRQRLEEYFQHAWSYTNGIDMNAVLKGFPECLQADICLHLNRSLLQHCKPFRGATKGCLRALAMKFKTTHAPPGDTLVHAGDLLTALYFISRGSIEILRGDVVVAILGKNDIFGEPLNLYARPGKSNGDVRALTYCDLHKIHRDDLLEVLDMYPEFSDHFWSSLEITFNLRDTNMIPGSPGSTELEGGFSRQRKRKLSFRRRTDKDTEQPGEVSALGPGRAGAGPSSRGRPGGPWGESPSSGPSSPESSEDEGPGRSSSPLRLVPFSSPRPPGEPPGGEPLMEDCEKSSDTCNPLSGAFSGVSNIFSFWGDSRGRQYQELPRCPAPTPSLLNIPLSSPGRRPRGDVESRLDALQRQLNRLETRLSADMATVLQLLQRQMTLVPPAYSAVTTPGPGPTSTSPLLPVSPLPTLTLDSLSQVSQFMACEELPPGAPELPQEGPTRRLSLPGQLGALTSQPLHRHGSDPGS

| Compound | MIC (Staphylococcus aureus [1]) [mg/L] | MIC (Staphylococcus aureus [2]) [mg/L] | MIC (Staphylococcus aureus [3]) [mg/L] | MIC [4] [mg/L] | MIC [5] [mg/L] | MIC (Enterococcus faecalis [6]) [mg/L] | MIC (Moraxella catarrhalis [7]) [mg/L] | MIC (Streptococcus pneumoniae [8]) [mg/L] | MIC [10] [mg/L] | MIC (Escherichia coli [11]) [mg/L] | MIC (Escherichia coli [12]) [mg/L] | MIC (Staphylococcus aureus [13]) [mg/L] | MIC (Staphylococcus aureus [14]) [mg/L] | MIC (Enterococcus faecalis [15]) [mg/L] | MIC (Enterococcus faecium) [mg/L] | MIC (Haemophilus influenzae [16]) [mg/L] | MIC (Haemophilus influenzae [17]) [mg/L] | MIC (Haemophilus influenzae [18]) [mg/L] | MIC (Moraxella catarrhalis [19]) [mg/L] | MIC (Streptococcus pneumoniae [20]) [mg/L] | further results |
| --- | --- | --- | --- | --- | --- | --- | --- | --- | --- | --- | --- | --- | --- | --- | --- | --- | --- | --- | --- | --- | --- |
| CCCC[C@H](CN(O)C=O)C(=O)N1[C@H](C(=O)Nc2ncc(C)s2)C[C@H]2CCCC[C@@H]21 | 8 (≈ 18.3 µM) | 8 (≈ 18.3 µM) | 8 (≈ 18.3 µM) | 16 (≈ 36.6 µM) | 0.5 (≈ 1.15 µM) | > 16 | 0.03 (≈ 0.0687 µM) | 0.03 (≈ 0.0687 µM) |  |  |  |  |  |  |  |  |  |  |  |  |  |
| Cc1ccc(NC(=O)[C@@H]2C[C@H]3CCCC[C@@H]3N2C(=O)[C@H](CC2CCCC2)CN(O)C=O)nc1 | 4 (≈ 8.76 µM) | 4 (≈ 8.76 µM) | 4 (≈ 8.76 µM) | 8 (≈ 17.5 µM) | 0.5 (≈ 1.1 µM) | > 16 | 0.5 (≈ 1.1 µM) | 0.03 (≈ 0.0657 µM) |  |  |  |  |  |  |  |  |  |  |  |  |  |
| CCCC[C@H](CN(O)C=O)C(=O)N1[C@H](C(=O)Nc2ccc(C)cn2)C[C@H]2CCCC[C@@H]21 | 8 (≈ 18.6 µM) | 8 (≈ 18.6 µM) | 4 (≈ 9.29 µM) | 16 (≈ 37.2 µM) | 0.5 (≈ 1.16 µM) | > 16 | 0.03 (≈ 0.0697 µM) | 0.03 (≈ 0.0697 µM) |  |  |  |  |  |  |  |  |  |  |  |  |  |
| O=CN(O)C[C@@H](CC1CCCC1)C(=O)N1CC=C[C@H]1C(=O)Nc1ccc(F)c[n+]1[O-] | 0.25 (≈ 0.595 µM) | 0.5 (≈ 1.19 µM) | 0.25 (≈ 0.595 µM) |  |  |  |  |  | 0.25 (≈ 0.595 µM) | 64 (≈ 152 µM) | 32 (≈ 76.1 µM) | 0.5 (≈ 1.19 µM) | 0.125 (≈ 0.297 µM) | 2 (≈ 4.76 µM) | 1 (≈ 2.38 µM) | 1 (≈ 2.38 µM) | 2 (≈ 4.76 µM) | ≤ 0.06 | ≤ 0.06 | 0.5 (≈ 1.19 µM) | inhibition at 1 µM (hERG (KCNH2) [9]): 1.15%; MIC (Streptococcus pneumoniae [21]): 0.125 mg/L (≈ 0.297 µM); MIC (Streptococcus pneumoniae [22]): 0.25 mg/L (≈ 0.595 µM); MIC (Escherichia coli [23]): 64 mg/L (≈ 152 µM); MIC (Streptococcus pyogenes [24]): 0.25 mg/L (≈ 0.595 µM); MIC (Streptococcus pyogenes [25]): 0.5 mg/L (≈ 1.19 µM); half-life [26]: 48.4 min; MRT last [27]: 30.2 min; AUC(0-t) [28]: 1.61 µg·h/mL; AUC(0-inf) [29]: 1.61 µg·h/mL; clearance [30]: 3.1 L/h/kg; Vd [31]: 1.6 L/kg; Cmax [32]: 0.956 µg/mL; Tmax [33]: 22.5 min; half-life [34]: 155 min; AUC(0-t) [35]: 1.63 µg·h/mL; AUC(0-inf) [36]: 1.81 µg·h/mL; MRT last [37]: 121 min; bioavailability [38]: 22.4%; inhibition at 10 µM (hERG (KCNH2) [39]): 0.89% |
| CCCC[C@H](CN(O)C=O)C(=O)N1C[C@@H](F)C[C@H]1C(=O)Nc1ccc(F)c[n+]1[O-] | 4 (≈ 9.65 µM) | 4 (≈ 9.65 µM) | 4 (≈ 9.65 µM) | 16 (≈ 38.6 µM) | 4 (≈ 9.65 µM) | > 16 | 0.25 (≈ 0.603 µM) | 0.06 (≈ 0.145 µM) |  |  |  |  |  |  |  |  |  |  |  |  |  |
| O=CN(O)C[C@@H](CC1CCCC1)C(=O)N1CC=C[C@H]1C(=O)Nc1ccccc1 | 4 (≈ 10.4 µM) | 4 (≈ 10.4 µM) | 1 (≈ 2.59 µM) |  |  |  |  |  | 0.5 (≈ 1.3 µM) | 32 (≈ 83 µM) | 32 (≈ 83 µM) | 1 (≈ 2.59 µM) | 0.125 (≈ 0.324 µM) | > 64 | 1 (≈ 2.59 µM) | 2 (≈ 5.19 µM) | 2 (≈ 5.19 µM) | ≤ 0.06 | ≤ 0.06 | 2 (≈ 5.19 µM) | MIC (Streptococcus pneumoniae [21]): 0.5 mg/L (≈ 1.3 µM); MIC (Streptococcus pneumoniae [22]): 1 mg/L (≈ 2.59 µM); MIC (Escherichia coli [23]): 64 mg/L (≈ 166 µM); MIC (Streptococcus pyogenes [24]): 0.25 mg/L (≈ 0.649 µM); MIC (Streptococcus pyogenes [25]): 0.5 mg/L (≈ 1.3 µM) |

— ChEMBL document CHEMBL3352487, “Synthesis, antibacterial activity, and biological evaluation of formyl hydroxyamino derivatives as novel potent peptide deformylase inhibitors against drug-resistant bacteria” (Eur J Med Chem, 2014)
